# Assay outcomes: PubChem, Broad Institute
# Compounds with a hit are over-represented: about 2.3% of the library has one in this group of screens.
# ERp5 inh – blocks human ERp5 reductase activity on insulin; 0.05% of 350,000 active; inhibition, % at 9.99 µM; AID 651711; ERp5 insulin aggregation, absorbance 650 nm, 90 min;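 active = mean replicate inhibition above about 25%, with every replicate also reaching it, limit read from the data, passing the limit was not always enough; inconclusive = only one of those two criteria met; inactive = neither criterion met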
# DENV2 CPE rescue – protects cells from dengue virus 2 cytopathic effect. DENV2-infected cells, cytopathic effect rescue, plate reader. AID 651640. CPE inhibition, % at 9.99 µM. 1.7% of 350,000 active; in the data active = CPE inhibition above about 20%, passing the limit was not always enough; inconclusive = no clear call, values can overlap the other calls; tested in BHK-21 cells;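 note: 0% = median of neutral control wells and 100% = median of positive control wells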
# C2C12 statin – protects C2C12 myotubes from simvastatin toxicity. ATP luminescence, 48 h; scaled: DMSO 0, geranylgeraniol control 100. rescue of ATP level, % at 7.49 µM. 0.78% of 330,000 active. AID 602340;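 active = mean ATP rescue above about 67%, or every replicate alone reaching that limit, limit read from the data, passing the limit was not always enough; inconclusive = no clear call, values can overlap the other calls; inactive = mean under the limit and some replicate under it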;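 note: myotubes were challenged with 10 µM simvastatin during compound exposure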
# Cneo AK release – causes C. neoformans cell lysis | lysis activity, % at 15 µM | 0.2% of 360,000 active | adenylate kinase release luminescence, 4 h; normalised: neutral wells 0, clomiphene wells 100;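 active = mean lysis activity across replicates of at least 80%, whatever share of replicates individually reach that level; inactive = mean lysis activity below 80%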
#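 Assay system: Cryptococcus neoformans yeast cells / Dosing: single-point compound dose / Timing: 4 h at 37 °C static, read 1 h later / Measured by: luminescence of released adenylate kinase using an AK detection reagent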
# PDI inh – PDI (human) enzyme inhibition; PDI insulin aggregation turbidity, A650, 90 min; inhibition, % at 10 µM; 0.052% of 350,000 active;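 active = mean inhibition across replicates of 30% or more, whatever share of single replicates reach that level; inconclusive = mean inhibition below 30% while every single replicate reaches 30%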
# Target sequence (P07237 whole entry, looked up): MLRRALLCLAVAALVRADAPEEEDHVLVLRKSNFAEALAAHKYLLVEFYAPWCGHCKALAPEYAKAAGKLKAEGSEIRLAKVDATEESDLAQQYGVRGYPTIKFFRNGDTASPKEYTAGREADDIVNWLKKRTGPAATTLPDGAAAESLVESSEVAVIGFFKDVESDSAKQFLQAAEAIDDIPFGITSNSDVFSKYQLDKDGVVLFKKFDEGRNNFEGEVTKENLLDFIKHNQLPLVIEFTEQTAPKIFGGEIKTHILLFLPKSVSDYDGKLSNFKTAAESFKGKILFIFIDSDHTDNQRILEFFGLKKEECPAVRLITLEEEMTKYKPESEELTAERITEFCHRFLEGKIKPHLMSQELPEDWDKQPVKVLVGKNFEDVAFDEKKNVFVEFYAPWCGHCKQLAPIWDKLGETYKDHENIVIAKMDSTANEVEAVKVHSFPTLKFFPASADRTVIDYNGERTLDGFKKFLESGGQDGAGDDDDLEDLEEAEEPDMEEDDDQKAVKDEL
# F508del corr – correctors of CFTR F508del function in bronchial epithelial cells | CFBE cells, YFP halide quenching; stimulated with forskolin plus potentiator P3; % fluorescence drop versus neutral controls | activity (quench increase), % at 7.58 µM | 0.36% of 350,000 active | AID 720511;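 active = mean added fluorescence quench of at least 8% versus neutral control, with both replicates also reaching 8%; inconclusive = only one of the mean or replicate conditions met; inactive = mean below 8% and not both replicates reaching 8%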;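 note: cells transiently co-express mutant CFTR-F508del with the halide-sensitive YFP; corrector assay measuring rescue of mutant channel to the surface after 24 h compound exposure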
# * marks the source's active call; other numbers are inactive results; u = inconclusive; x = no result shown.
SMILES,ERp5 inh,DENV2 CPE rescue,C2C12 statin,Cneo AK release,PDI inh,F508del corr
Nc1nc(C2CC2)c(Sc2sc(N)nc2C2CC2)s1,x,x,69*,-2,-2,x
O=C1c2c(O)cc(O)cc2O[C@H](c2ccc(O)c(O)c2)[C@H]1O,-1,-6,-1,1,7,2
O=C(C[C@H]1CC[C@@H]2[C@H](COC[C@@H](O)CN2Cc2ccc(Oc3ccccc3)cc2)O1)N1CCCCC1,1,6,71*,4,x,-2
C[C@H]1CN([C@@H](C)CO)C(=O)Cc2cc(NS(=O)(=O)c3cn(C)cn3)ccc2O[C@H]1CN(C)Cc1ccc(Oc2ccccc2)cc1,-1,9,11,0,x,-2
COC(=O)c1ccsc1NC(=O)c1ccccc1,2,13,x,-1,5,8.6*
COc1ccc(N[C@@H]2CCN3C(=O)c4ccccc4[C@@H]3C[C@H]2O)cc1,-6,4,10,3,-8,1
CC(C)NC(=O)N(C)C[C@H]1Oc2cc(-c3ccccc3F)ccc2S(=O)(=O)N([C@@H](C)CO)C[C@H]1C,-4,8,-9,-1,x,1
O=C(NCCN1CCC(n2c(=O)[nH]c3ccccc32)CC1)c1ccccc1,2,20*,x,x,x,6
CNC[C@@H]1OCCCC[C@H](C)Oc2ccc(NC(=O)Cc3ccccc3)cc2C(=O)N([C@@H](C)CO)C[C@H]1C,0,44*,-13,0,x,0
Cc1cccc(NC(=O)CCCCCN2C(=O)c3ccccc3C2=O)n1,x,x,92*,0,15,x
Cc1cccc(OCCCCc2c(C)n[nH]c2C)c1C,3,2,103*,28,-3,2
C[C@@H]1CN([C@H](C)CO)C(=O)c2cc(NC(=O)CCC(F)(F)F)ccc2O[C@@H](C)CCCCO[C@@H]1CN(C)Cc1ccc(C(F)(F)F)cc1,-6,10,125*,2,x,2
COc1ccc(NC(=O)Nc2cccc3c2O[C@@H](CN(C)Cc2ccccc2)[C@@H](C)CN([C@@H](C)CO)C3=O)cc1,1,-6,-3,38,x,-1
O=C(C1=C[C@@H](c2ccc3c(c2)OCO3)C[C@@H](OCc2ccc(CO)cc2)O1)N1CCN(Cc2ccc3c(c2)OCO3)CC1,-1,-1,x,1,x,5
O=C(C[C@H]1CC[C@H](NC(=O)CC2CC2)[C@H](CO)O1)NCc1ccccc1,-1,-5,x,x,x,2
COc1ccc2c3c([nH]c2c1)[C@@H](CO)N(Cc1ccc(F)cc1)CC31CN(C(=O)NC(C)C)C1,x,93*,x,x,x,-2
COc1ccc(C(=O)Nc2ccc(NC(=O)c3cccc(F)c3)cn2)cc1,4,-2,-1,-1,-1,13*
CC(=O)N(C)C[C@H]1Oc2ncc(C#Cc3cccnc3)cc2C(=O)N([C@H](C)CO)C[C@H]1C,-2,-4,5,4,x,-2
C[C@@H]1CN([C@H](C)CO)C(=O)c2cc(N(C)C)ccc2O[C@@H]1CN(C)Cc1ccc(C(=O)Nc2ccccc2N)cc1,6,-8,-89,1,x,9.2*
CSc1ccc(S(=O)(=O)NC2CC3CCC2C3)cc1 (stereo not drawn),-3,37*,16,0,9,1
C[C@@H]1CCCCO[C@H](CN(C)S(=O)(=O)c2ccccc2)[C@H](C)CN([C@@H](C)CO)C(=O)c2cc(NS(=O)(=O)c3ccccc3)ccc2O1,-1,0,x,52,x,3
C[C@@H]1CN([C@H](C)CO)C(=O)c2cccc(NS(=O)(=O)c3cn(C)cn3)c2O[C@@H]1CN(C)S(=O)(=O)c1ccc(F)cc1,5,-7,-14,-4,x,-1
COc1cccc(S(=O)(=O)N(C)C[C@@H]2OCc3cn(nn3)CCCC(=O)N([C@H](C)CO)C[C@@H]2C)c1,x,x,-3,x,x,-1
C[C@@H]1CCCCO[C@H](CN(C)S(C)(=O)=O)[C@@H](C)CN([C@H](C)CO)C(=O)c2cc(NC(=O)CCCN(C)C)ccc2O1,x,x,11,x,x,-5
C[C@@H]1CN([C@@H](C)CO)C(=O)c2cc(NC(=O)Nc3ccc4c(c3)OCO4)ccc2O[C@@H]1CN(C)Cc1ccc2c(c1)OCO2,3,42*,-59,-1,x,-2
SMILES,ERp5 inh,DENV2 CPE rescue,C2C12 statin,Cneo AK release,PDI inh,F508del corr
COC(=O)[C@@]1(Cc2ccccc2N=[N+]=[N-])N=C(c2ccc(OCCCO)cc2)O[C@H]1c1ccccc1CN=[N+]=[N-],2,14,x,1,x,-3
CCOc1ccc(NS(=O)(=O)c2cc(NC(=O)CCNC(=O)c3ccco3)ccc2OC)cc1,-6,2,-4,-8,-3,32*
C[C@H](CO)N1C[C@H](C)[C@H](CN(C)Cc2ccc3c(c2)OCCN3C)OCc2ccccc2-c2c(n(C)c3ccccc23)C1=O,-2,-3,x,x,x,2
COc1ccc(NC(=O)Nc2ccc3c(c2)C(=O)N([C@H](C)CO)C[C@@H](C)[C@H](CN(C)Cc2ccc(C(F)(F)F)cc2)OCCCC[C@H](C)O3)cc1,-12,-5,-213,-2,x,14*
C[C@@H]1CCCCO[C@@H](CN(C)S(=O)(=O)c2ccccc2)[C@H](C)CN([C@@H](C)CO)C(=O)c2cc(NC(=O)Nc3ccc(C(F)(F)F)cc3)ccc2O1,1,u,x,3,x,4
C[C@H]1CN([C@@H](C)CO)C(=O)c2cccc(NS(C)(=O)=O)c2O[C@@H]1CN(C)Cc1ccc(-c2ccccc2)cc1,3,-7,43,111*,x,1
COc1ccc2c3c([nH]c2c1)[C@@H](CO)N(C(=O)c1ccccc1)CC31CCN(C)CC1,1,31*,x,x,x,-1
C[C@@H]1CN([C@@H](C)CO)C(=O)Cc2cc(NC(=O)CCCCCC(=O)Nc3ccccc3N)ccc2O[C@@H]1CN(C)Cc1ccc(-c2ccccc2)cc1,-1,13,19,-3,x,-2
O=C(COc1ncnc2ccccc12)c1ccc2c(c1)OCCO2,x,x,72*,x,-7,x
CN(C)CC(=O)Nc1ccc2c(c1)[C@@H]1C[C@H](CC(=O)NC3CCCCC3)O[C@H](CO)[C@@H]1O2,-3,-1,1,3,x,-1
O=C1CSC(c2ccccc2)N1c1cccc(Cl)c1 (stereo not drawn),2,6,x,0,x,2
O=C(Nc1ccccc1F)N1C[C@H]2[C@@H](c3ccccc31)[C@@H](CO)N2C(=O)C1CCCCC1,-1,61*,3,0,x,1
COc1ccc(C(=O)Nc2ccc3c(c2)OC[C@@H](C)N(C(C)=O)C[C@@H](C)[C@H](OC)CN(C)C3=O)cc1,1,1,-2,-3,x,-3
Cc1ccc(SCCNC(=S)Nc2cc(C)ccc2C)cc1,x,x,73*,34,16,x
